The entries come from a sample that favours hits as a whole.
ABCB6 inh 2: human ABCB6 transporter inhibition; 360,000 tested, 0.19% active; fluorescence ratio to DMSO, % at 10 µM; K562-ABCB6 porphyrin accumulation, flow cytometry, 1 h; stronger effect = lower value; Q9NP58;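 active = fluorescence ratio to DMSO below 75%, the collection mean minus 3 SD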;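 also: signal is porphyrin accumulated inside mitochondria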
Target sequence (Q9NP58 whole entry, looked up): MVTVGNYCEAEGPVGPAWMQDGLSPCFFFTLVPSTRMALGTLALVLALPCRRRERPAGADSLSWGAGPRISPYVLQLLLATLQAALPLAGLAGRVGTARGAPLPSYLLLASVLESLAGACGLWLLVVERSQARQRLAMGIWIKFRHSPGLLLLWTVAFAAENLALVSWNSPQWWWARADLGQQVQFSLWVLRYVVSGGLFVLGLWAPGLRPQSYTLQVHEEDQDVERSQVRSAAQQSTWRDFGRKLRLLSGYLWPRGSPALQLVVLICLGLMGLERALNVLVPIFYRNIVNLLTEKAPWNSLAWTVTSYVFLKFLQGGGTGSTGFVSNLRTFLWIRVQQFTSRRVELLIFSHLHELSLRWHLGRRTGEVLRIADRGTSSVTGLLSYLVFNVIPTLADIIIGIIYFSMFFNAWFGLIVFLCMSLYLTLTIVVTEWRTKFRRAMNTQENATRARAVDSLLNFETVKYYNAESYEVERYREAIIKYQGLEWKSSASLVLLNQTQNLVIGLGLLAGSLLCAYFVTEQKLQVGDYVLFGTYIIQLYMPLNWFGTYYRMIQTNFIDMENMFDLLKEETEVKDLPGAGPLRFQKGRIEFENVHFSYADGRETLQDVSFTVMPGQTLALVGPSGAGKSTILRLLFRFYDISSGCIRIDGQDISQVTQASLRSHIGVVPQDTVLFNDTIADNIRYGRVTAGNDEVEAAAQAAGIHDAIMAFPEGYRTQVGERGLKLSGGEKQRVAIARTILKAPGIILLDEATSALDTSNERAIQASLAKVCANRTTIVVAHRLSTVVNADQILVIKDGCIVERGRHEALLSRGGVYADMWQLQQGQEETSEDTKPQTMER
Xi reactivation: reactivates the inactive X chromosome in mouse fibroblasts; 360,000 tested, 0.055% active; XiGFP mouse fibroblasts, % GFP-positive cells imaging, 3 d; cells co-treated with 5-aza-dC sensitizer; scaled so ellipticine positive control = 100%; activation, % at 7.58 µM;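 active = mean normalized replicate activation at least 10% and every replicate at or above 10%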
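assay system = SV40-immortalized XiGFP fibroblast cells, line 68-5-11 | buffer or medium = DMEM plus 5-aza-dC sensitizer | doses = single-point pinned compound dosing | times = 3-day compound exposure, then 15 min fixation at room temperature | benchmarks = positive control ellipticine, 6 µM final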
Myeloid diff 2: myeloid differentiation induction. calls only at 10 µM. AID 624256. ER-HoxA9 myeloid progenitors, lysozyme-GFP differentiation, flow cytometry. 360,000 tested, 1% active;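 active = normalized GFP-positive differentiation at or above the plate's own cutoff, the solvent-only control mean plus 3 SD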;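 also: cells exposed to compound for four days before flow analysis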
Myeloid diff: compounds promoting myeloid differentiation; shares compounds with Myeloid diff 2; ER-HoxA9 myeloid progenitors, GFP/Mac1 double-positive flow; AID 651706; 2,300 tested, 2% active; calls only;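 active = share of green or green-and-red cells above 9 and 9% in run 1 or 4 and 3% in run 2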
GFP autofluor: counter-screen for myeloid differentiation promoters: compound fluorescence; shares compounds with Myeloid diff 2; ER-HoxA9 myeloid progenitors, no estrogen, GFP autofluorescence flow cytometry; vehicle wells 0%, positive control 100%; fluorescence response, % (no concentration beside the values); 2,300 tested, 7.4% active;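 active = over 5% cells positive for green fluorescent reporter, or over 2% positive for both it and APC stain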
Calls only; i = inactive; nt = no result shown; + = active, no number.

SMILES	ABCB6 inh 2	Xi reactivation	Myeloid diff 2	Myeloid diff	GFP autofluor
CN1CCN(Cc2nc(Cc3ccccc3)no2)CC1c1ccccc1 (stereo not given)	i	i	i	i	i
C[C@@H]1CN([C@H](C)CO)C(=O)Cc2cc(NC(=O)c3ccncc3)ccc2O[C@@H]1CN(C)S(=O)(=O)c1ccccc1	nt	i	nt	nt	nt
NNC(=O)c1[nH]c2ccc(Cl)cc2c1-c1ccccc1	i	i	i	i	i
CC(=O)Nc1c(C)ccc(CNC(=O)COc2ccc(F)cc2)c1C	i	i	i	nt	nt
CCCC#Cc1cnc2c(c1)C(=O)N([C@@H](C)CO)C[C@@H](C)[C@@H](CN(C)C(=O)Nc1ccccc1OC)O2	nt	i	nt	nt	nt
C[C@@H]1CN([C@H](C)CO)C(=O)Cc2cc(NC(=O)C3CCCCC3)ccc2O[C@@H]1CN(C)Cc1ccc(Cl)c(Cl)c1	nt	i	nt	nt	nt
COc1ccc(-n2nc(C(=O)NCC(=O)O)c3ccccc3c2=O)cc1	i	i	i	nt	nt
Cc1sc2cc3c(c(C(=O)c4ccccc4)[n+]2c1C)-c1cccc2cccc-3c12	nt	i	nt	nt	nt
COc1ccc2c3c([nH]c2c1)[C@@H](CO)N(CC1CCOCC1)CC31CN(C(=O)C2CC2)C1	nt	i	nt	nt	nt
Cc1ccc(S(=O)(=O)NCC[C@H]2CC[C@@H](NC(=O)Nc3ccccc3F)[C@H](CO)O2)cc1	nt	i	nt	nt	nt
Cc1ccc(S(=O)(=O)N(C)C[C@H]2OCCCC[C@H](C)Oc3ccc(NS(=O)(=O)c4cn(C)cn4)cc3C(=O)N([C@H](C)CO)C[C@@H]2C)cc1	nt	i	nt	nt	nt
O=C([C@@H]1[C@@H](CO)[C@@H]2Cn3c(ccc(-c4ccncc4)c3=O)[C@H]1N2Cc1cccnc1)N1CCOCC1	nt	i	nt	nt	nt
Fc1ccc2nc(C3CCCCN3Cc3nc(CC4CC4)no3)[nH]c2c1 (stereo not given)	i	i	i	i	i
N#CC1=C(N)Oc2n[nH]c(-c3ccccn3)c2C1c1c(F)cccc1Cl (stereo not given)	i	nt	i	i	i
CC(C)OC(=O)CSc1nnc(Cc2ccccc2)n1C	i	nt	+	i	i
COc1ccccc1/C=C/C1(C(=O)NC2CCCC2)CC(=O)N1c1ccccc1 (stereo not given)	i	i	+	i	i
CCOC(=O)c1ccc(NC(=O)C2CCN(C(=O)c3ccc(OC)c(OC)c3)CC2)cc1	i	nt	i	i	i
Cc1c(C(=O)Nc2ccc(Oc3ccccc3)cc2)sc2nc3n(c(=O)c12)CCC3	i	nt	i	nt	nt
O=C(CCc1nc2ccccc2[nH]c1=O)OCC(=O)N1CCc2ccccc21	i	nt	i	i	i
NC(=O)CCC(NS(=O)(=O)c1ccc(Cl)cc1)C(=O)NCC1CCCCC1 (stereo not given)	i	i	i	i	i
COc1cccc(C(=O)NCC(=O)N/N=C/c2cccnc2)c1	i	i	i	nt	nt
C/C=C/c1cccc(-c2nc(C(=O)NCCC)cc3c2[C@H](CCO)N([S@@](=O)C(C)(C)C)C3)c1	nt	i	nt	nt	nt
COc1ccccc1NC(=O)COC(=O)CC(C)(C)CC1=NS(=O)(=O)c2ccccc2N1	i	i	i	nt	nt
COC(=O)CSc1nc(N)c(C#N)c(-c2ccc(O)cc2)c1C#N	i	i	i	nt	nt
COc1ccc(S(=O)(=O)N(C)C[C@H]2Oc3c(NC(=O)Nc4ccc5c(c4)OCO5)cccc3C(=O)N([C@@H](C)CO)C[C@H]2C)cc1	nt	i	nt	nt	nt
SMILES	ABCB6 inh 2	Xi reactivation	Myeloid diff 2	Myeloid diff	GFP autofluor
COc1ccc(S(=O)(=O)N(C)C[C@@H]2Oc3ccc(NC(=O)c4ccncc4)cc3C(=O)N([C@@H](C)CO)C[C@@H]2C)cc1	nt	i	nt	nt	nt
CCCN1/C(=C2/SC(=S)N(CC)C2=O)C=Cc2ccccc21	i	nt	i	nt	nt
O=C(CN1C(=O)c2cccnc2Oc2ccc(Cl)cc21)Nc1ccccc1F	i	i	+	i	i
Nc1nc(-c2ccccc2)c(-c2ccccc2)n1N	i	i	i	nt	nt
C[C@H](CO)N1C[C@H](C)[C@@H](CN(C)Cc2ccc(Oc3ccccc3)cc2)Oc2ncc(-c3ccncc3)cc2C1=O	nt	i	nt	nt	nt
C=C(c1cn(C(C)=O)c2ccccc12)c1cn(C(C)=O)c2ccccc12	i	i	i	i	i
Cc1ccc(C)c(N(CC(=O)NC2CCCC2)C(=O)c2oc(C(C)(C)C)cc2C)c1	i	nt	i	i	i
COC(=O)c1ccccc1NC(=O)c1cnn2c(C)cc(C)nc12	i	i	i	nt	nt
FC(F)(F)c1ccc(N2CCN(c3cc(-c4ccccc4)nc4ncnn34)CC2)nc1	i	nt	i	i	i
CO[C@H]1CN(C)C(=O)c2ccc(NC(=O)C3CC3)cc2OC[C@@H](C)N(CCC(F)(F)F)C[C@@H]1C	nt	i	nt	nt	nt
O=C(C1CC1)N1CC(=O)N2[C@H](C1)[C@H](c1ccc(C#CCc3ccccc3)cc1)[C@@H]2CO	nt	i	nt	nt	nt
COC(=O)C[C@@H]1C[C@@H]2c3cc(NC(=O)Nc4ccc(F)cc4)ccc3O[C@@H]2[C@@H](CO)O1	nt	i	nt	nt	nt
NC(N)=NC(=O)c1nc(Cl)c(N)nc1N	i	i	i	i	i
O=C(C[C@H]1CC[C@H]2[C@@H](COC[C@H](O)CN2Cc2cccc(Cl)c2)O1)Nc1nccs1	nt	i	nt	nt	nt
Cc1ccc(N(C(=O)CNC(=O)c2ccco2)C(C(=O)NC2CCCCC2)c2cccnc2)c(C)c1 (stereo not given)	i	i	i	nt	nt
COCC(=O)N1[C@H](CO)[C@@H]2c3ccccc3N(C(=O)c3ccncc3)C[C@@H]21	nt	i	nt	nt	nt
COc1ccc(C)cc1-n1c(C)cc(C=O)c1C	i	i	i	nt	nt
COc1ccc(S(=O)(=O)Nc2ccc3c(c2)CC(=O)N([C@H](C)CO)C[C@@H](C)[C@H](CN(C)C(=O)NC2CCCCC2)O3)cc1	nt	i	nt	nt	nt

Screens deposited in PubChem by several laboratories.
